Experimental data: publication PMC8102310 (Cancer discovery, 2021)
Like-named read-outs stand apart in the source and are kept apart here.

How the values were obtained:
[1] = test system: androgen-dependent and castration resistant prostate cancer cell lines; conditions: ref [35], [54]; cited from earlier work
LNCaP-Bic mouse = LNCaP-Bic mouse xenograft; type: in vivo
CP50c PDX = test: CP50c patient-derived xenograft; type: in vivo, mouse
How it was run: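 CP50c PDX was passaged twice in castrated mice, then fragments were grafted subcutaneously into castrated male NSG mice. Oral gavage dosing began at about 300–400 mm³, once daily, with 5% DMSO:95% methylcellulose (0.5% w/v) as vehicle or formulation. Volumes were taken every 2–3 days and grouped by 5-day intervals, n=6 per group. Growth was normalized to start, and time to 300% of starting volume served as the surrogate survival endpoint.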

VCaP = test: Cell proliferation; type: cell-based; conditions: Homo sapiens, read-out: growth inhibition IC50
BRD2, 3, 4, 9 and WDR9 = test: Bromoscan assay of 32 bromodomains; conditions: at 1 μM; minimal binding
97 kinases = test: Screen of 97 kinases; type: biochemical; conditions: at 10 μM
22Rv1 mouse xenografts = test: 22Rv1 mouse xenograft; type: in vivo
22Rv1 = test: Cell proliferation; type: cell-based
[2] = test system: 44 receptors, enzymes and ion channels; test: Safety screen of 44 receptors, enzymes and ion channels; type: biochemical; conditions: at 10 μM
22Rv1 cells [3] = test: Chromatin immunoprecipitation of CBP, p300 and AR-FL at AR binding sites; type: cell-based; conditions: 500nM, 10nM dihydrotestosterone
LNCaP95 cells = test: AR and C-MYC signaling; type: cell-based
LNCaP95 = test: Cell proliferation; type: cell-based; conditions: LNCaP-95, read-out: growth inhibition IC50
C4–2 cells = test: Chromatin immunoprecipitation of CBP, p300 and AR-FL at AR binding sites; type: cell-based; conditions: 500nM, 10nM dihydrotestosterone
BRD4 bromodomain = BRD4 bromodomain (Homo sapiens, UniProt O60885); type: cell-based
patients with mCRPC = test: First in human phase I trial; type: in vivo
[4] = test system: JQ1 resistant 22Rv1 cells; test: Cell proliferation in JQ1 resistant cells; type: cell-based; conditions: for resistance, resistant vs parental: JQ1 resistant 22Rv1 cells
How it was run: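 For resistance, 22Rv1 cells were cultured for 6 months in escalating BET inhibitor (30 nM up to 500 nM) or in 0.1% DMSO vehicle. Dose was raised only when morphology, viability and growth were good and after at least two passages at the prior dose. Parental (vehicle-cultured) and resistant cells were then compared for proliferation IC50.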

22Rv1 cells [5] = test: AR and C-MYC signaling; type: cell-based
[6] = test system: AR negative, hormone independent, cell lines; test: Cell proliferation; type: cell-based; conditions: read-out: growth inhibition IC50

CNC(=O)Nc1ccc2c(c1)CC[C@@]21OC(=O)N(CC(=O)N(Cc2ccc(F)cc2)[C@@H](C)C(F)(F)F)C1=O [A-485]
cell death [1]: induce cell death

CC1=NN(c2ccc(C(=O)O)cc2)C(=O)/C1=C\c1ccc(-c2cc(C)c(C)cc2[N+](=O)[O-])o1 [C646]
cell death [1]: induce cell death

CO[C@H]1CC[C@H](n2c([C@@H]3CCCC(=O)N3c3ccc(F)c(F)c3)nc3cc(-c4c(C)noc4C)ccc32)CC1 [CCS1477]
tumor growth compared to enzalutamide (LNCaP-Bic mouse): significantly (p=<0.001) reduced tumor growth | median time to 300% growth (CP50c PDX; 20 mg/kg once-daily, vehicle 38): 56 days | survival (time to 300% growth) (CP50c PDX; oral 20 mg/kg QD vs vehicle): significantly (p=<0.001) prolonged survival | tumor growth (CP50c PDX; oral 20 mg/kg QD vs vehicle): significantly (p=0.02) reduced tumor growth | IC50 (VCaP): < 100 nM | binding, % of control (BRD2, 3, 4, 9 and WDR9): 14–33 % of control | biochemical inhibitory activity (97 kinases): no biochemical inhibitory activity | most effective tolerated dose (22Rv1 mouse xenografts; 22Rv1 xenograft): 20 mg/kg | concentration of CCS1477 in plasma and tumor (22Rv1 mouse xenografts; 24-hours after the last dose): undetectable | AR-FL, AR-V7 and C-MYC protein expression in tumors (22Rv1 mouse xenografts; after 7-days of treatment, all doses tested): reduced | plasma KLK3 concentrations (22Rv1 mouse xenografts; all doses): decrease | levels of CCS1477 in plasma or tumor (22Rv1 mouse xenografts; day 52): no detectable levels | tolerability (22Rv1 mouse xenografts; mouse, in vivo): well tolerated with no change in body weight or condition of the animals | tumor growth (22Rv1 mouse xenografts; oral, 10mg/kg QD, 20 mg/kg QD, 30 mg/kg QOD, vs vehicle): significantly (p=<0.001) impacted tumor growth | tumor growth inhibition after treatment stopped at 28-days (22Rv1 mouse xenografts; treatment stopped after 28-days): sustained until day 52 | IC50 (22Rv1; Homo sapiens, 22Rv1, read-out: growth inhibition IC50, 22Rv1): < 100 nM | IC50 (22Rv1; read-out: growth inhibition IC50, 22Rv1): 96 nM | biochemical inhibitory activity in safety screen [2]: no biochemical inhibitory activity | recruitment of CBP, p300 and AR-FL to AR binding sites (22Rv1 cells [3]): reduced the recruitment of CBP, p300 and AR-FL | expression of AR regulated genes (KLK2, KLK3 and TMPRSS2) (LNCaP95 cells; 48-hours): reduced | C-MYC protein expression (LNCaP95 cells; LNCaP95): reduced | IC50 (LNCaP95): < 100 nM | recruitment of CBP, p300 and AR-FL to AR binding sites (C4–2 cells): reduced the recruitment of CBP, p300 and AR-FL | IC50 (BRD4 bromodomain): 1060 nM | plasma KLK3 (patients with mCRPC; Patient 1, 50 mg BD 3-days-on-and-4 days-off): initial fall in plasma KLK3 which then stabilized | biopsy protein expression post-dose vs pre-dose (IHC) (patients with mCRPC; Patient 1, 50 mg BD, 4-hours post dose): reduction in AR-V7 and C-MYC protein expression | biopsy protein expression post-dose vs pre-dose (IHC) (patients with mCRPC; Patient 2, 25 mg BD, 3-hours post dose): reduction in C-MYC and Ki67 protein expression | sensitivity of JQ1 resistant 22Rv1 cells to treatment ([4]; compared with parental): more sensitive | C-MYC protein expression (22Rv1 cells [5]; 22Rv1): reduced | expression of AR regulated genes (KLK2, KLK3 and TMPRSS2) (22Rv1 cells [5]; 48-hours): reduced | IC50 [6]: > 1000 nM

Cc1sc2c(c1C)C(c1ccc(Cl)cc1)=N[C@@H](CC(=O)OC(C)(C)C)c1nnc(C)n1-2 [JQ1]
IC50 (22Rv1; read-out: IC50 in parental 22Rv1 cells, parental cells, vehicle cultured): 60 nM | resistance, resistant vs parental [4]: > 100 fold | IC50 ([4]; read-out: IC50 in JQ1 resistant 22Rv1 cells, resistant cells): 7300 nM

Cc1sc2c(c1C)C(c1ccc(Cl)cc1)=N[C@@H](CC(=O)Nc1ccc(O)cc1)c1nnc(C)n1-2 [OTX-015]
resistance, resistant vs parental [4]: > 100 fold

I-BET151
resistance, resistant vs parental [4]: > 100 fold
